Activity calls are given as the source filed them. The rule behind the calls is not given here.

The record followed here is ChEMBL document CHEMBL1765010, “Reversible competitive α-ketoheterocycle inhibitors of fatty acid amide hydrolase containing additional conformational constraints in the acyl side chain: orally active, long-acting analgesics” (J Med Chem, 2011).

The subject of data set [1] is Mus musculus. Nature of the data set: Inhibition of FAAH in C57Bl/6J mouse brain assessed as increase of 2-arachidonoylglycerol level at 50 mg/kg, po after 1 hr relative to control. The data set is classed as functional. A digest of the protocol: (§1)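 Male C57Bl/6J mice (<6 months, 20–28 g) given compound orally as a PEG300 solution at 10, 25 or 50 mg/kg, with 3 mice per group in the 50 mg/kg p.o. comparison; brains collected 1 h post-dose. Lipids extracted in CHCl3:MeOH:Tris pH 8.0 with deuterated internal standards, then measured by C18 LC-ESI-MS/MS relative to vehicle-treated mice.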

Data set [2] deals with Mus musculus. The experiment in a line: Inhibition of FAAH in C57Bl/6J mouse brain assessed as increase of arachidonic acid level at 30 mg/kg, ip after 1 hr relative to control. Format: functional. The conditions noted are these: route intraperitoneal. A digest of the protocol:
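Male C57Bl/6J mice (<6 months, 20–28 g) dosed i.p. at 30 mg/kg in 18:1:1 saline:ethanol:emulphor emulsion; brains taken 1 h later. One mouse in the initial screen, 3 per group in the follow-up. Brain homogenized in CHCl3:MeOH:Tris pH 8.0 with deuterated lipid standards; organic extract quantified by reverse-phase C18 LC-ESI-MS/MS against vehicle controls.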

In data set [3] the test system is Mus musculus. The experiment in a line: Analgesic activity in C57BL/6 mouse chronic constriction injury model assessed as reversal of von Frey filament-induced mechanical allodynia at 50 mg/kg, po measured up to 6 hrs. The data set is classed as functional, organism-based. Also on record: dose 50 mg/kg. A digest of the protocol: (§2)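 Male C57BL/6 mice with sciatic nerve chronic constriction injury (two silk ligatures, isoflurane anesthesia), tested from 10 days post-surgery after 2 days of apparatus habituation. Single oral dose in PEG300 or vehicle. Blinded observer tested ipsilateral and contralateral paws at 1, 3, 6 and 9 h: von Frey up-down method (0.16–6.0 g filaments, 5 stimuli each) and acetone-induced cold response. n = 9–10; mean ± SEM.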

Data set [4] has as its system Mus musculus. The experiment in a line: Inhibition of FAAH in C57Bl/6J mouse brain assessed as increase of 2-arachidonoylglycerol level at 50 mg/kg, po. The data set is classed as functional, organism-based. The arrangement: dose 50 mg/kg. The settings on record: TDE = time-dependent effect. In short, it runs like this: (§3)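 Male C57Bl/6J mice (<6 months, 20–28 g) given a single oral dose as a PEG300 solution. Brains were homogenized in CHCl3:MeOH:Tris pH 8.0 containing deuterated internal standards. The organic extract was analysed by reverse-phase C18 LC–ESI triple-quadrupole MS for anandamide, PEA, OEA and 2-AG. Dose series (10, 25, 50 mg/kg) was sampled at 1 h; the 50 mg/kg time course ran to 9 h. Three mice per group in the i.p./p.o. comparison.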

Data set [5] concerns Mus musculus. The experiment in a line: Inhibition of FAAH in C57Bl/6J mouse brain assessed as increase of N-palmitoyl ethanolamine level at 50 mg/kg, po after 1 hr relative to control. Format: functional. A digest of the protocol:
as §1

Data set [6] concerns the target T1, Fatty-acid amide hydrolase 1 (Homo sapiens) (UniProt O00519).
T1 sequence (whole entry): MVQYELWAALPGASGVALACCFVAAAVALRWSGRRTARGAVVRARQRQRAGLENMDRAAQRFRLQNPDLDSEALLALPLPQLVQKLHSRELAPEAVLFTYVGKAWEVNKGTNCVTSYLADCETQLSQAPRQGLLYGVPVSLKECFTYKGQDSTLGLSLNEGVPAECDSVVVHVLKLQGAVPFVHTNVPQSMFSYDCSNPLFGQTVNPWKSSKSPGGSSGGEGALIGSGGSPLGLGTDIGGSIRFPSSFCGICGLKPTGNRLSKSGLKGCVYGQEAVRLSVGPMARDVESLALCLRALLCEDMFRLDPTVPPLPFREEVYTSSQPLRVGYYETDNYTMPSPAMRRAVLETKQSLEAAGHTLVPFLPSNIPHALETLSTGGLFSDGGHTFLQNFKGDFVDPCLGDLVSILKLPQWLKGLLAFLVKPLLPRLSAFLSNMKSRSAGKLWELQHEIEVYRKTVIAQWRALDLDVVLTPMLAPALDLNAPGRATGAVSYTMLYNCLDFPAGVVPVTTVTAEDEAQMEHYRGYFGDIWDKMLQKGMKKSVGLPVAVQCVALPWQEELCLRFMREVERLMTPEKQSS
The experiment in a line: Reversible inhibition of full-length human FAAH expressed in COS-7 cells by Lineweaver-Burk analysis. Format: cell-based. A digest of the protocol:
(§4)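 Solubilized membrane lysate of COS-7 cells transiently transfected with full-length human FAAH cDNA. Aliquots quenched in 0.1 N HCl at three times; oleamide/oleic acid extracted into EtOAc and separated by TLC. Initial rates (≤10–20% conversion) analysed by Lineweaver–Burk plot.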

Data set [7] relates to Mus musculus. Nature of the data set: Toxicity in C57BL/6 mouse assessed as hypomotility at 50 mg/kg, po. Format: organism-based. Also on record: dose 50 mg/kg, route oral. The settings on record: in vivo.
For data set [8], the system named is Mus musculus. Nature of the data set: Analgesic activity in C57BL/6 mouse chronic constriction injury model assessed as reversal of acetone-induced cold allodynia at 50 mg/kg, po measured up to 9 hrs. The data set is classed as functional, organism-based. Also on record: dose 50 mg/kg. A digest of the protocol: as §2
In data set [9] the test system is Mus musculus. Nature of the data set: Inhibition of FAAH in C57Bl/6J mouse brain assessed as increase of anandamide level at 25 to 50 mg/kg, po after 1 hr relative to control. The settings on record: dose mg/kg 25-50. Format: functional. In short, it runs like this:
as §1

Data set [10] has as its system Mus musculus. Nature of the data set: Inhibition of FAAH in po dosed C57Bl/6J mouse brain assessed as increase of N-palmitoyl ethanolamine level after 1 hr relative to control. Format: functional, organism-based. The settings on record: in the assay text read “anandamide” for “N-palmitoyl ethanolamine”. A digest of the protocol:
as §3

Data set [11] concerns Mus musculus. The experiment in a line: Inhibition of FAAH in C57Bl/6J mouse brain assessed as increase of N-palmitoyl ethanolamine level at 50 mg/kg, po. The settings on record: TDE = time-dependent effect. Also on record: dose 50 mg/kg. The data set is classed as functional, organism-based. A digest of the protocol: as §3
Data set [12] has as its target T1, Fatty-acid amide hydrolase 1 (Homo sapiens). Nature of the data set: Competitive inhibition of full-length human FAAH expressed in COS-7 cells by Lineweaver-Burk analysis. Format: cell-based. In short, it runs like this: as §4
Data set [13] concerns Mus musculus. Nature of the data set: Inhibition of FAAH in C57Bl/6J mouse brain assessed as increase of anandamide level at 50 mg/kg, po after 1 hr relative to control. Format: functional. In short, it runs like this: as §1

For `O=C(c1ncc(-c2ccccn2)o1)[C@H]1CCc2cc(Oc3ccccc3)ccc2C1`, the “fold change (FC)” value stood at 1.4 with Mus musculus [1]; 0.8 in the data set with Mus musculus [2]; 7.7 in the data set with Mus musculus [5]; 12 in the data set with Mus musculus [9]; 13 in the data set with Mus musculus [13]. In addition, the outcome with Mus musculus [3] and in the data set with Mus musculus [8] was Active. In addition, the Activity result was “tde” in the data set with Mus musculus [4], “Non-toxic” in the data set on Mus musculus [7], “Dose-dependent effect” in the data set with Mus musculus [10] and “tde” in the data set on Mus musculus [11]. Moreover, the inhibition entry in [6] and in data set [12] was “Active” each time.
